These results are taken from ChEMBL document CHEMBL4411328, “Synthesis and Structural/Functional Characterization of Selective M14 Metallocarboxypeptidase Inhibitors Based on Phosphinic Pseudopeptide Scaffold: Implications on the Design of Specific Optical Probes” (J Med Chem, 2019).

One data set is filed under the species Bos taurus. As to the kind of experiment: Inhibition of bovine trypsin at 1 nM to 1 mM using Nalpha-benzoyl-L-arginine 4-nitroanilide hydrochloride as substrate preincubated for 45 mins measured at 30 sec intervals for 15 mins by UV/vis-spectrophotometry.
Data set [1] deals with Matrix metalloproteinase-9 (Homo sapiens, UniProt P14780). As to the kind of experiment: Inhibition of human MMP9 using fluorogenic Mca-Pro-Leu-Gly-Leu-Dpa-Ala-Arg-NH2 peptide as substrate preincubated for 45 mins measured at 30 sec intervals for 15 mins by UV/vis-spectrophotometry. Put shortly: (§1)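 MMPs at nanomolar level with fluorogenic Mca-Pro-Leu-Gly-Leu-Dpa-Ala-Arg-NH2 substrate in 50 mM Tris-HCl pH 6.8, 10 mM CaCl2. Enzyme, inhibitor and buffer preincubated 45 min at 37 °C, then substrate added; initial velocities from 30-sec reads over 15 min, in triplicate.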

Data set [2] has as its target Mast cell carboxypeptidase A (Homo sapiens) (UniProt P15088). As to the kind of experiment: Binding affinity to CPA3 expressing human HeLa cells assessed as compound co-localization with CPA3 at 1 to 5 uM treated for 6 hrs followed by cell wash and measured by DAPI-staining based fluorescence confocal microscopy. The method in brief:
(§2)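 HeLa cells with cytoplasmic hCPA3 expression were treated 6 h with the fluorescent probe at 1 or 5 µM, washed, then imaged by fluorescence confocal microscopy for internalization and co-localization with CPA3.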

Data set [3] concerns the target Macrophage metalloelastase (Homo sapiens, UniProt P39900). As to the kind of experiment: Inhibition of human MMP12 using fluorogenic Mca-Pro-Leu-Gly-Leu-Dpa-Ala-Arg-NH2 peptide as substrate preincubated for 45 mins measured at 30 sec intervals for 15 mins by UV/vis-spectrophotometry. Put shortly: as §1
Data set [4] addresses Mast cell carboxypeptidase A (Rattus norvegicus, UniProt P21961). Description: Inhibition of rat CPA3 using AAFP as substrate preincubated for 45 mins measured at 30 sec intervals for 15 mins by UV/vis-spectrophotometry. Put shortly:
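Enzyme, inhibitor and buffer preincubated 45 min at 37 °C, then substrate added. Read at 355 nm every 30 sec for 15 min as initial velocities, in triplicate.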

Data set [5] addresses Carboxypeptidase N catalytic chain (Homo sapiens) (UniProt P15169). As to the kind of experiment: Inhibition of human CPN at 1 nM to 1 mM using N-(3-[2-furyl]acryloyl)-alanyl-lysine-OH as substrate preincubated for 45 mins measured at 30 sec intervals for 15 mins by UV/vis-spectrophotometry. The method in brief: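 hCPN at 2.0x10-9 M with 2.0x10-4 M FAAK substrate in 20 mM Tris-HCl pH 7.5, 100 mM NaCl, followed at 330 nm. Enzyme and inhibitor preincubated 45 min at 37 °C before substrate. Initial velocities read every 30 sec over 15 min, triplicate.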

Data set [6] in a line: Drug uptake in CPA3 expressing human HeLa cells at 1 to 5 uM treated for 6 hrs followed by cell wash and measured by DAPI-staining based fluorescence confocal microscopy. It is filed as ADME. Put shortly:
as §2

The test system of data set [7] is HEK-293T. As to the kind of experiment: Cytotoxicity against HEK293T cells by fluorescence confocal microscopy. It is filed as cell-based. The conditions noted are these: human.
For data set [8], the target named is Cytosolic carboxypeptidase 6 (Homo sapiens) (UniProt Q5VU57). As to the kind of experiment: Inhibition of human CCP6 at 1 nM to 1 mM using tubulin as substrate preincubated for 45 mins measured at 30 sec intervals for 15 mins by UV/vis-spectrophotometry. Put shortly: (§3)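 hCCP1 or hCCP6 at 1.0x10-6 g with tubulin (12.5x10-5 g) as substrate in 20 mM Tris-HCl pH 7.5, 100 mM NaCl. Enzyme, inhibitor and buffer preincubated 45 min at 37 °C before substrate addition; run in triplicate.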

Data set [9] concerns the target Neutrophil elastase (Homo sapiens) (UniProt P08246). As to the kind of experiment: Inhibition of human neutrophil Elastase at 1 nM to 1 mM using succinyl-alanylalanyl-prolyl-valine-4-nitroanilide as substrate preincubated for 45 mins measured at 30 sec intervals for 15 mins by UV/vis-spectrophotometry. Put shortly:
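hNElastase 2.0x10-7 M, Suc-AAPVPNA 1.0x10-3 M, in 100 mM Tris-HCl pH 8.0, monitored at 414 nm. Preincubated with inhibitor 45 min at 37 °C before substrate; initial velocities from 30-sec reads over 15 min, triplicate.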

In data set [10] the target is Cytosolic carboxypeptidase 1 (Homo sapiens) (UniProt Q9UPW5). Description: Inhibition of human CCP1 at 1 nM to mM using tubulin as substrate preincubated for 45 mins measured at 30 sec intervals for 15 mins by UV/vis-spectrophotometry. The method in brief:
as §3

Data set [11] has as its system HEK-293T. Description: Cytotoxicity against HEK293T cells assessed as reduction in cell viability at 1 to 5 uM after 24 hrs by XTT assay. It is filed as cell-based. The conditions noted are these: human. Put shortly:
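Cells were exposed to compound at 1 and 5 µM for 24h in culture, and viability was then read by the XTT assay.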
For orientation: Formazan colour is commonly taken as a measure of viable cells.

Data set [12] addresses T1, Carboxypeptidase A1 (Homo sapiens) (UniProt P15085).
T1 sequence (whole entry): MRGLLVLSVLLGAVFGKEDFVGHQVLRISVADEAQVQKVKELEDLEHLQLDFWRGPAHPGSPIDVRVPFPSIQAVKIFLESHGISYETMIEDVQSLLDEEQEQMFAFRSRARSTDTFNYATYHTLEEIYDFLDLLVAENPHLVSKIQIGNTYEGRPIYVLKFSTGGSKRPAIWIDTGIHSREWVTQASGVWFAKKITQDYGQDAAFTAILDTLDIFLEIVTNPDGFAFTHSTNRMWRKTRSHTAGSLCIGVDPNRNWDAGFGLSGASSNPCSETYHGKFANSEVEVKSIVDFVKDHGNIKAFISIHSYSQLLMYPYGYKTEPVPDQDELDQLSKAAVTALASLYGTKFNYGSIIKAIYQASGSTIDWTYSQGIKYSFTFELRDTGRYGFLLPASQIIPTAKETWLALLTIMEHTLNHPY
Description: Inhibition of human CPA1 peptide degradation activity at 5 to 500 nM using neurotensin peptide as substrate preincubated for 2 hrs followed by substrate addition and measured up to 7 hrs by MALDI-TOF/TOF spectrometry. Put shortly: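 Human CPA1 (20nM) digested the model peptide neurotensin over a 0-7h time course, with no inhibitor or with inhibitor at 5 and 500nM. Samples were taken at intervals and analyzed by MALDI-TOF MS.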

Broadly, the Ki is a dissociation constant, usually derived from enzyme kinetics or from competition with a known ligand. High values mean a looser hold on the target, low ones a stronger hold on the target.

The source made the active and inactive calls. The rule behind the calls is not given here.

Chain of Macrophage metalloelastase (P39900 whole entry): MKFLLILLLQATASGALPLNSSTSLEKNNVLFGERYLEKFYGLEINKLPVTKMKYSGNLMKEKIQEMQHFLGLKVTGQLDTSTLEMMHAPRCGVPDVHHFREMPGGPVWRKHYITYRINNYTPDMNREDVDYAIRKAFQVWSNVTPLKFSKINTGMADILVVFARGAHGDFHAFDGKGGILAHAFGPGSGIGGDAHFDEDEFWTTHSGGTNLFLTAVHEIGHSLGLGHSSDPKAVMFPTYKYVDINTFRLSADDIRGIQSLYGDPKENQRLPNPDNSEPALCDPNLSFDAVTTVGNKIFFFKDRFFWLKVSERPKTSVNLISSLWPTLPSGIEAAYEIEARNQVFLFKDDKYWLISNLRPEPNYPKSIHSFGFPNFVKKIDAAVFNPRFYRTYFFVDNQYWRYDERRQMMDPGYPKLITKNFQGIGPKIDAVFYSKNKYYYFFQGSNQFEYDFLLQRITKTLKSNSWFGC
Chain of Cytosolic carboxypeptidase 1 (Homo sapiens) (Q9UPW5 whole entry): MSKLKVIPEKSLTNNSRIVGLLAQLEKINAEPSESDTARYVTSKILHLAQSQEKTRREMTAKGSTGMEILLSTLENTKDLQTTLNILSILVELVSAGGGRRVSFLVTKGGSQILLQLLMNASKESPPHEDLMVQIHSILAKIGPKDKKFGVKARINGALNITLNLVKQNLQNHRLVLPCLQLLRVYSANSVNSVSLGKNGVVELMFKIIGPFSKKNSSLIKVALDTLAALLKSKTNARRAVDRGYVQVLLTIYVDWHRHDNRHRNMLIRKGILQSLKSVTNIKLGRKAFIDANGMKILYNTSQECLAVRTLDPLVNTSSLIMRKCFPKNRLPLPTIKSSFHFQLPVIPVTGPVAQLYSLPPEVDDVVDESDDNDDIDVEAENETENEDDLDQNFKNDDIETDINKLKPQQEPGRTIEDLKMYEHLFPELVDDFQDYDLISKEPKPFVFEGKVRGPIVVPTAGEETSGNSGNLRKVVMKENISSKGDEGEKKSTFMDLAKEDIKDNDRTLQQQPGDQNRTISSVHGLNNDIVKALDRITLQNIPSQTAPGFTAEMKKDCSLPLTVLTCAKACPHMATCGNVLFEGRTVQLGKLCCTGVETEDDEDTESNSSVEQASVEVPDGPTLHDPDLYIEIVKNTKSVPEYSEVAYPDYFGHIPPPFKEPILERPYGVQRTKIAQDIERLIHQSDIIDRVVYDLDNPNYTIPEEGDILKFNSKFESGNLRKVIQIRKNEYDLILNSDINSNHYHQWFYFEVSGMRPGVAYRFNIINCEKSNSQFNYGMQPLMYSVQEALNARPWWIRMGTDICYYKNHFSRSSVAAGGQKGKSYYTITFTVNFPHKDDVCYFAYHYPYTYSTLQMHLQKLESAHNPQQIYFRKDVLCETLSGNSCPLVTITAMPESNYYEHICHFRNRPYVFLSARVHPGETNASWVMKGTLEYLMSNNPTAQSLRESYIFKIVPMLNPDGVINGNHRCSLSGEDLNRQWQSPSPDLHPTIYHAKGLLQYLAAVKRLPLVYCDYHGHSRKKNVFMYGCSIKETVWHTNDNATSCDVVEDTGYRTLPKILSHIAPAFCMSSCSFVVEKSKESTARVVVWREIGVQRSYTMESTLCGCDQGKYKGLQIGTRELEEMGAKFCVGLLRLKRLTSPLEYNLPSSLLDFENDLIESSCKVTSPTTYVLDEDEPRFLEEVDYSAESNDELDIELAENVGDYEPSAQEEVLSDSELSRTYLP
Chain of Carboxypeptidase N catalytic chain (Homo sapiens) (P15169 whole entry): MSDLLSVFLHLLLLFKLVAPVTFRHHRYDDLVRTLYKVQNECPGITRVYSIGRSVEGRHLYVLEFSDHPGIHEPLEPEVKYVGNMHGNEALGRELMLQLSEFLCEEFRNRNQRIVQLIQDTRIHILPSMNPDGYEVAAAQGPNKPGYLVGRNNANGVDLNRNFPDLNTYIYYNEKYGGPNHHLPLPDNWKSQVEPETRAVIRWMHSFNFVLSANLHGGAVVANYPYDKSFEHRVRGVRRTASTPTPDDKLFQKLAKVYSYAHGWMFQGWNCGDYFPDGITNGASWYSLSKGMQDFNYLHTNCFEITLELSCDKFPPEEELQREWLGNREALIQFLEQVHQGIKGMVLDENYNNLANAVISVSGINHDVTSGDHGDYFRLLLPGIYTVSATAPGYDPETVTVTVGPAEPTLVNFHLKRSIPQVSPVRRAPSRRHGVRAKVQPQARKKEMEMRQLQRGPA
Chain of Neutrophil elastase (Homo sapiens) (P08246 whole entry): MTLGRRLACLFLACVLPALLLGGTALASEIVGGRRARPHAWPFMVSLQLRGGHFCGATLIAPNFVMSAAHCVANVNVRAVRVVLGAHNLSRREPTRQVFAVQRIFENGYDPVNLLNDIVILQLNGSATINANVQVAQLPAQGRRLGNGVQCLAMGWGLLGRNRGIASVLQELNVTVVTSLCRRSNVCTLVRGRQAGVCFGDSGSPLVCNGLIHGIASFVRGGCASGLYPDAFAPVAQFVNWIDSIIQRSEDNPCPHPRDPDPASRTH
Chain of Cytosolic carboxypeptidase 6 (Homo sapiens) (Q5VU57 whole entry): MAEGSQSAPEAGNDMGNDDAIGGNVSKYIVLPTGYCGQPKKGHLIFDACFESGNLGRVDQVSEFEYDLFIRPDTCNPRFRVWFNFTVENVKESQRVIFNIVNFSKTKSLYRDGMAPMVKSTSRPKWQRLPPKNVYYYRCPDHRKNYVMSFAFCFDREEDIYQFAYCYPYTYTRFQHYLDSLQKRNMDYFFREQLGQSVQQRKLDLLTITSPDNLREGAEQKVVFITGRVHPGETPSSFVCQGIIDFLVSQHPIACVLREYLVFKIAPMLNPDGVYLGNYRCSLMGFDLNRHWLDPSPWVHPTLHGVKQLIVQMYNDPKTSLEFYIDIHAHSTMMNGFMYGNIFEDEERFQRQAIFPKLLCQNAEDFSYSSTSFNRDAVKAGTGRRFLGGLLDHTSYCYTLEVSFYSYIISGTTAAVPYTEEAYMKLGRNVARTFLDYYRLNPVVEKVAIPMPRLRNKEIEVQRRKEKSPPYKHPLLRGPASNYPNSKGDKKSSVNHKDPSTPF
Chain of Matrix metalloproteinase-9 (P14780 whole entry): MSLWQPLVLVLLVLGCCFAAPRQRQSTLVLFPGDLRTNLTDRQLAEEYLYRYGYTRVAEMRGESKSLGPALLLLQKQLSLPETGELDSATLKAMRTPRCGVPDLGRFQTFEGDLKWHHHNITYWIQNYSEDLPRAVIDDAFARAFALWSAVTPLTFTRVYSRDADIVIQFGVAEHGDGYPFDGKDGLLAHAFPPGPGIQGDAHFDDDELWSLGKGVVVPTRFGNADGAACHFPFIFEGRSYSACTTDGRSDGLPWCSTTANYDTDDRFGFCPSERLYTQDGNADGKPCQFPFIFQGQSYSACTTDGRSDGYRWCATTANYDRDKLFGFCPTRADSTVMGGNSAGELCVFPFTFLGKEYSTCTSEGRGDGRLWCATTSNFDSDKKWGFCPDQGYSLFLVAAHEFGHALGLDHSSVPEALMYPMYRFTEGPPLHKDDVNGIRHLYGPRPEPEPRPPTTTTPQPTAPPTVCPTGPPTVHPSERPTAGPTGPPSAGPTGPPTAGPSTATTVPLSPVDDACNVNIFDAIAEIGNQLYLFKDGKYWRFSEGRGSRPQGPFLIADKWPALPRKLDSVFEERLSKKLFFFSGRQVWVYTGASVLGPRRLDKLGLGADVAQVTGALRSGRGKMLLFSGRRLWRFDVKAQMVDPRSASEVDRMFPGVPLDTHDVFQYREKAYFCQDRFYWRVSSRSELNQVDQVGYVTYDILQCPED
Chain of Mast cell carboxypeptidase A (Homo sapiens) (P15088 whole entry): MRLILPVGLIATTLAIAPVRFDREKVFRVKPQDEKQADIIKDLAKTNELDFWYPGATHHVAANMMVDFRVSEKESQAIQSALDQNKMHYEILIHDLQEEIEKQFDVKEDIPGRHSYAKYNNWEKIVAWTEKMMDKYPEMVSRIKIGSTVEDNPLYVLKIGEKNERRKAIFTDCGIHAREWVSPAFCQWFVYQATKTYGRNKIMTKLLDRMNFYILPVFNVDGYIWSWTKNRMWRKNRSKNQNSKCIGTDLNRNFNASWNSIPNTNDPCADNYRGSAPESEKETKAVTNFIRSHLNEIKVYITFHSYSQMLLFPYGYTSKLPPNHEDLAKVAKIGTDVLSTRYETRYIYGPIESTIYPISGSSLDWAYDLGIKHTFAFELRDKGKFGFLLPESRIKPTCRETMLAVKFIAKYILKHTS
Chain of Mast cell carboxypeptidase A (P21961 whole entry): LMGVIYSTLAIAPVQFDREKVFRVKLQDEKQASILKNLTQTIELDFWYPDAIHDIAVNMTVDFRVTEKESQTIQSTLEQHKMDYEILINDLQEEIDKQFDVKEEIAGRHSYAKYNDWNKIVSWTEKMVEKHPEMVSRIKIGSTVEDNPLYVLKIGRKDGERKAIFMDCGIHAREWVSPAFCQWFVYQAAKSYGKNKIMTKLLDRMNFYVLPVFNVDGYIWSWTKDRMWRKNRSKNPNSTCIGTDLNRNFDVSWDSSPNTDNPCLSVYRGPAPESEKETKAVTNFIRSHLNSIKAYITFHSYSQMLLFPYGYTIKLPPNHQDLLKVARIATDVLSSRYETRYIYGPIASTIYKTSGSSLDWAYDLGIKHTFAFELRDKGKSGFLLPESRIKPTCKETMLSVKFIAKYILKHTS

In the case of `C[C@H](NC(=O)[C@H](Cc1ccc(O)cc1)NC(=O)COCCOCCNC(=O)CCOCCOCCOCCNC(=O)CCc1ccc(C(=C\C=C2\N(CCCCS(=O)(=O)O)c3ccc4c(S(=O)(=O)[O-])cc(S(=O)(=O)O)cc4c3C2(C)C)/C=C/C2=[N+](CCCCS(=O)(=O)O)c3ccc4c(S(=O)(=O)O)cc(S(=O)(=O)O)cc4c3C2(C)C)cc1)P(=O)(O)C[C@@H](CCc1ccccc1)C(=O)O`, the inhibition result (in the data set listed under Bos taurus; in data set [5]; in [8]; in [9]; in data set [10]) was “inactive” throughout. The Ki in data set [1] was determined as 2590 nM; in data set [3], 1340 nM; in data set [4], 0.017 nM. Besides, the result in [2] was Active. Moreover, the Drug uptake result in data set [6] is listed as “Not Active”. Also, the Activity entry in the data set with HEK-293T [7] was “Non-Toxic”.
`CC(=O)N[C@@H](Cc1ccc(O)cc1)C(=O)N[C@@H](C)P(=O)(O)C[C@@H](CCc1ccccc1)C(=O)O`: the Activity entry in the data set with HEK-293T [11] was “Non-Toxic”. The inhibition entry in [12] is “Active”.
